Screening data (PubChem BioAssay)
An excerpt weighted towards active compounds, which were near 1.9% of everything screened.
ABHD5 PLIN5 PPI: ABHD5-PLIN5 interaction inhibitors, primary screen, cell lysate, split luciferase complementation, luminescence | Perilipin-5 (Homo sapiens) + 1-acylglycerol-3-phosphate O-acyltransferase ABHD5 (Homo … | 0.78% of 360,000 active | AID 602281, 2012 | Split G. princeps luciferase complementation, 4 h | inhibition, % at 4 µM;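 active = inhibition above the mean inhibition across every tested compound plus 3 SD, cut at about 22% in these data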;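 also: 0% = DMSO only wells and the 100% control is not disclosed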
Target sequence (Q00G26 whole entry, looked up): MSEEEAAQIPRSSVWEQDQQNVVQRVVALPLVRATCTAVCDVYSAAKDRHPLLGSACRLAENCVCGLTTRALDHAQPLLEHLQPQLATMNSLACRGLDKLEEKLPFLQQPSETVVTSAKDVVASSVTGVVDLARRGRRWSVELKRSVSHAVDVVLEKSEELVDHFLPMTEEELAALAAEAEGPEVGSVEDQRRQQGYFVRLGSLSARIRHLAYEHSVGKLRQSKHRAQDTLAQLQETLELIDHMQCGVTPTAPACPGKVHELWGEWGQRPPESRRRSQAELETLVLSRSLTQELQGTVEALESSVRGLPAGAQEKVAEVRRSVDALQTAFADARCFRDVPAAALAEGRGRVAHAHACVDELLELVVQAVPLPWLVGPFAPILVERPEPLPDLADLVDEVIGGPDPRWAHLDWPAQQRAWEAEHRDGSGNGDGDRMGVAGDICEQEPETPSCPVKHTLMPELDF
Target sequence (Q8WTS1 whole entry, looked up): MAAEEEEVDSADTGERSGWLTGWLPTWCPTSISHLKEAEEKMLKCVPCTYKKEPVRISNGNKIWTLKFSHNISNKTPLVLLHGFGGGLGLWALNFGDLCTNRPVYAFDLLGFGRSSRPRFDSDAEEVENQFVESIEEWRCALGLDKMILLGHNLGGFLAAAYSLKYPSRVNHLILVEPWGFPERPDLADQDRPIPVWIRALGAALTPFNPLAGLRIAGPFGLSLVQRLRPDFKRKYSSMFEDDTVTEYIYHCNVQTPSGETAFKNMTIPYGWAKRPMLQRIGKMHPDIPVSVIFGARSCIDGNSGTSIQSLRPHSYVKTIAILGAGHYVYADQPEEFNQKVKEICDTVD
NadD inh: inhibitors of S. aureus NadD, primary screen, biochemical, colorimetric, uHTS; Nicotinate-nucleotide adenylyltransferase NadD (Staphylococcus aureus N315); 0.78% of 360,000 active; inhibition, % at 20 µM; purified NadD enzyme, colorimetric absorbance read-out; in the data active = inhibition above about 26%
Rpn11 inh: Rpn11 (PSMD14) deubiquitinase inhibitors, primary screen, biochemical, fluorescence polarization, uHTS. 26S proteasome non-ATPase regulatory subunit 14 (Homo sapiens), O00487. human 26S proteasome, Ub4-pepOG fluorescence polarization; 20S core pre-blocked with epoxomicin. inhibition, % at 20 µM. 0.59% of 360,000 active;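 active = inhibition at 20 µM, scaled to each plate's controls, above about 33%, limit read from the data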
Xi reactivation: activators of inactive X chromosome reactivation, primary screen, imaging, XiGFP fibroblasts, GFP high-content imaging, set 2 | XiGFP mouse fibroblasts, % GFP-positive cells imaging, 3 d; cells co-treated with 5-aza-dC sensitizer; scaled so ellipticine positive control = 100% | activation, % at 7.58 µM | 0.055% of 360,000 active | AID 743238, 2013;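 active = mean normalized replicate activation at least 10% and every replicate at or above 10%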;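 also: 0% = median of on-plate neutral control wells and 100% = ellipticine 6 µM median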
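Assay system: SV40-immortalized XiGFP fibroblast cells, line 68-5-11; buffer or medium: DMEM plus 5-aza-dC sensitizer; compound: one concentration, pinned; timing: compounds 3 days, fix/stain 15 min at room temperature; benchmarks: positive control ellipticine, 6 µM final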
Rin1-Abl PPI inh: inhibitors of Rin1-Abl protein binding, primary screen, biochemical, TR-FRET | Tyrosine-protein kinase ABL1 (Homo sapiens) + Ras and Rab interactor 1 (Homo sapiens), … | inhibition, % at 7.35 µM | 0.4% of 360,000 active | AID 588664, 2011; in the data active = inhibition above about 5%, passing the limit was not always enough
NadD conf: inhibitors of S. aureus NadD, confirmation, biochemical, colorimetric, single concentration. shares compounds with NadD inh. purified S. aureus NadD, colorimetric enzyme assay. inhibition, % at 20 µM. 13% of 2,000 active. AID 624309, 2012; in the data active = inhibition mostly above about 42%, no sharp cut-off; inactive = mostly below about 42%
Active calls of the source: *.

CC1=CC(C)(C)Nc2ccc(OC(=O)C(Cc3ccccc3)N3C(=O)c4ccccc4C3=O)cc21 (stereo unspecified) was read as ABHD5 PLIN5 PPI 0, NadD inh 11, Rpn11 inh 2 and Rin1-Abl PPI inh -1.
Screening CNc1ccc(Br)cc(C(=O)/C=C/c2cccc(Cl)c2Cl)c1=O returned ABHD5 PLIN5 PPI 20, NadD inh 49*, Rpn11 inh 36, Xi reactivation 3, Rin1-Abl PPI inh 0 and NadD conf 16.
For COc1ccc(OC)c(CCNC(=O)c2ccc3c(=O)[nH]c4c(C(=O)NC(C)C)sc(=S)n4c3c2)c1 the results were ABHD5 PLIN5 PPI 0, NadD inh 33*, Rpn11 inh 12, Xi reactivation 0, Rin1-Abl PPI inh 4 and NadD conf 13.
Screening C(=C\c1ccco1)/c1ccc2ccccc2n1 returned ABHD5 PLIN5 PPI 12, NadD inh 44*, Rpn11 inh -4, Xi reactivation 0, Rin1-Abl PPI inh 2 and NadD conf 11.
C[C@H](O)C#Cc1cnc2c(c1)C(=O)N([C@@H](C)CO)C[C@H](C)[C@@H](CN(C)C(=O)Cc1ccncc1)O2 was read as Xi reactivation 0.
`COc1cccc(S(=O)(=O)Nc2ccc3c(c2)OC[C@H](C)NC[C@@H](C)[C@@H](OC)CN(C)C3=O)c1` gave Xi reactivation 0.
`Cc1nnc(N/N=C/c2ccc(-c3ccc(Br)cc3)o2)n1N` gave ABHD5 PLIN5 PPI -22, NadD inh 2, Rpn11 inh 0, Xi reactivation 0 and Rin1-Abl PPI inh -2.
For CO[C@@H]1CN(C)C(=O)c2cc(NC(=O)c3cccc(Oc4ccccc4)c3)ccc2OC[C@H](C)NC[C@H]1C the results were Xi reactivation 1.
For C[C@@H]1CN(C)C(=O)c2cccnc2O[C@H]1CN(C)C the results were Xi reactivation 0.
For COCC(=O)Nc1ccc2c(c1)C(=O)N(C)C[C@H](OC)[C@H](C)CN[C@@H](C)CO2 the results were Xi reactivation 0.
Screening O=[N+]([O-])c1ccccc1S(=O)(=O)Nc1cccc(-c2ccc(N3CCCC3)nn2)c1 returned ABHD5 PLIN5 PPI 1, NadD inh 15, Rpn11 inh -1, Xi reactivation 0 and Rin1-Abl PPI inh -4.
COc1cc(C#Cc2c(-c3cncn3C)n(C)c3ccc(-c4ccc5[nH]ccc5c4)cc23)cc(OC)c1 was read as ABHD5 PLIN5 PPI -2, NadD inh 35*, Rpn11 inh 9, Xi reactivation 0, Rin1-Abl PPI inh -2 and NadD conf 36.
Screening COc1ccc(C(=O)Cn2c(C)nc([N+](=O)[O-])c2Br)cc1 returned ABHD5 PLIN5 PPI 13, NadD inh -3, Rpn11 inh -2, Xi reactivation 0 and Rin1-Abl PPI inh 2.
CO[C@H]1CN(C)C(=O)c2ccc(NC(=O)C3CCCC3)cc2OC[C@H](C)NC[C@@H]1C was read as Xi reactivation 0.
COc1ccc(CN2CC3(CCN(C(C)=O)CC3)c3c(n(C)c4cc(OC)ccc34)[C@H]2CO)cc1 was read as Xi reactivation 0.
`Cc1ccc(NC(=O)C2(c3ccccc3)CCCC2)nc1` gave ABHD5 PLIN5 PPI 8, NadD inh 32*, Rpn11 inh 1, Rin1-Abl PPI inh -1 and NadD conf 2.
For c1ccc2cc(-c3cc4ccccn4c3)ccc2c1 the results were ABHD5 PLIN5 PPI 2, NadD inh 35*, Rpn11 inh 16, Rin1-Abl PPI inh 3 and NadD conf 16.
For COCCN1C(=O)Cc2c1nc(N)c1c(N)nc(N3CCN(c4ccc(F)cc4)CC3)c(C#N)c21 the results were ABHD5 PLIN5 PPI 10, NadD inh 37*, Rpn11 inh 24, Xi reactivation 0, Rin1-Abl PPI inh -3 and NadD conf 9.
`Cc1ccc(OCC(=O)Nc2nnc(S(=O)(=O)N3CCCCC3)s2)cc1` gave ABHD5 PLIN5 PPI 0, NadD inh 49*, Rpn11 inh 19, Xi reactivation 1, Rin1-Abl PPI inh 0 and NadD conf 18.
`C/C(=N\Nc1nnc(-c2ccccc2)c(-c2ccccc2)n1)c1cccc([N+](=O)[O-])c1` gave ABHD5 PLIN5 PPI 5, NadD inh 33*, Rpn11 inh 1, Rin1-Abl PPI inh 1 and NadD conf 3.
CCOc1ccc(N2C(=O)/C(=C\c3ccc(OC)c(O)c3)S(=O)(=O)C2c2cccc([N+](=O)[O-])c2)cc1 (stereo unspecified) was read as ABHD5 PLIN5 PPI 5, NadD inh 34*, Rpn11 inh -2, Xi reactivation 0, Rin1-Abl PPI inh 3 and NadD conf 8.
`C[C@H]1CCCCO[C@@H](CN(C)CC2CCCCC2)[C@@H](C)CN([C@@H](C)CO)C(=O)c2cc(NC(=O)Cc3ccccc3)ccc2O1` gave Xi reactivation -1.
Screening COc1ccc(CCOC(=O)c2ccc(NC(=O)CC#N)cc2)cc1 returned ABHD5 PLIN5 PPI -2, NadD inh 0, Rpn11 inh 3, Xi reactivation 0 and Rin1-Abl PPI inh 0.
For Cc1ccc(C)c(NC(=O)COC(=O)c2ccc(S(=O)(=O)N3CCCCC3)cc2)c1 the results were ABHD5 PLIN5 PPI 7, NadD inh 31*, Rpn11 inh -6, Xi reactivation 0, Rin1-Abl PPI inh -1 and NadD conf 0.
`C/C=C/c1ccc2c(c1)O[C@@H](CN(C)C(=O)NC(C)C)[C@@H](C)CN([C@H](C)CO)S2(=O)=O` gave Xi reactivation 0.
Screening COCC#Cc1ccc2c(c1)O[C@@H](CN(C)C(=O)CN(C)C)[C@H](C)CN([C@@H](C)CO)S2(=O)=O returned Xi reactivation 0.
Screening NC(=O)C1CCN(CC(=O)Nc2ccccc2Sc2ccc(Cl)cc2)CC1 returned ABHD5 PLIN5 PPI 6, NadD inh -4, Rpn11 inh 6, Xi reactivation 0 and Rin1-Abl PPI inh -1.
